Assay results reported in ChEMBL document CHEMBL1641468, “Synthesis of modified siRNA bearing C-5 polyamine-substituted pyrimidine nucleoside in their 3'-overhang regions and its RNAi activity” (Bioorg Med Chem Lett, 2011).
Active and inactive are the calls of the source. The calls are words filed in the database; no cut-off is given here.

Assays:
[1] = target: T1, Hepatocyte nuclear factor 4-alpha (Homo sapiens) (UniProt P41235); test: Inhibition of HNF4alpha mRNA expression in human HepG2 cells after 24 hrs by real-time RT-PCR
T1 sequence (whole entry): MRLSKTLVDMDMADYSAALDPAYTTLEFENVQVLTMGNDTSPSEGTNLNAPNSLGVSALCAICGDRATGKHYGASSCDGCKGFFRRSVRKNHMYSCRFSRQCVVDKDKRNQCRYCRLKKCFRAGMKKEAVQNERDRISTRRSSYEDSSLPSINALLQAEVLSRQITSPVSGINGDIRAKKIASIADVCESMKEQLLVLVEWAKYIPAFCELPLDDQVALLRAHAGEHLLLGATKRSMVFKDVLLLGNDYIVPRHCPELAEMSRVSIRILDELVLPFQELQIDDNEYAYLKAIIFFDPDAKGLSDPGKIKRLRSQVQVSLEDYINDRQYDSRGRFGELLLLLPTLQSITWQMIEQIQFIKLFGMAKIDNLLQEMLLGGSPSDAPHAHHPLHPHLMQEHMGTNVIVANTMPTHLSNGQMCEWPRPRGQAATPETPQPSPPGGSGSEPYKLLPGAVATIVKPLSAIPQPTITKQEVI

[2] = Chemical stability of the compound in presence of snake venom phosphodiesterase after 30 mins by RP-HPLC analysis; format: physicochemical; conditions: 0.5 h
Outline: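 Each oligoribonucleotide (0.8 nmol) incubated with snake venom phosphodiesterase, a 3'-exonuclease (0.01 U), in 200 mM Tris–HCl pH 8.0 with 100 mM MgCl₂ at 37 °C for 5 and 30 min; mixtures analysed by RP-HPLC, remaining full-length RNA expressed as fraction of total RNA from chromatogram peak areas.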

[3] = target: T1, Hepatocyte nuclear factor 4-alpha (Homo sapiens); test: Inhibition of HNF4alpha mRNA expression in human HepG2 cells after 24 hrs by RT-PCR analysis; format: cell-based; conditions: in the assay text read “after 48 hrs” for “after 24 hrs”
Outline: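 HepG2 cells were grown in DMEM with 5% FBS at 37 °C and transfected with siRNA using a transfection reagent. After 24 h at 37 °C, the medium was changed to DMEM with 10% FBS and cells were incubated a further 24 h. Total RNA was reverse-transcribed for real-time PCR (40 cycles). HNF4α mRNA was normalized to GAPDH by ΔΔCt and expressed relative to nonsense control siRNA, using the mean Ct of duplicate PCRs from independent cells.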

SMILES: NCCN(CCN)CCNC(=O)Cc1cn([C@H]2C[C@H](OP(=O)(O)OC[C@H]3O[C@@H](n4cc(CC(=O)NCCN(CCN)CCN)c(=O)[nH]c4=O)C[C@@H]3O)[C@@H](COP(=O)(O)O[C@@H]3[C@H](O)[C@@H](COP(=O)(O)O[C@H]4[C@@H](O)[C@H](n5cnc6c(N)ncnc65)O[C@@H]4COP(=O)(O)O[C@H]4[C@@H](O)[C@H](n5ccc(N)nc5=O)O[C@@H]4COP(=O)(O)O[C@H]4[C@@H](O)[C@H](n5cnc6c(N)ncnc65)O[C@@H]4COP(=O)(O)O[C@@H]4[C@H](O)[C@@H](COP(=O)(O)O[C@@H]5[C@H](O)[C@@H](COP(=O)(O)O[C@H]6[C@@H](O)[C@H](n7ccc(=O)[nH]c7=O)O[C@@H]6COP(=O)(O)O[C@@H]6[C@H](O)[C@@H](COP(=O)(O)O[C@@H]7[C@H](O)[C@@H](COP(=O)(O)O[C@H]8[C@@H](O)[C@H](n9ccc(=O)[nH]c9=O)O[C@@H]8COP(=O)(O)O[C@@H]8[C@H](O)[C@@H](COP(=O)(O)O[C@H]9[C@@H](O)[C@H](n%10ccc(N)nc%10=O)O[C@@H]9COP(=O)(O)O[C@@H]9[C@H](O)[C@@H](COP(=O)(O)O[C@H]%10[C@@H](O)[C@H](n%11ccc(=O)[nH]c%11=O)O[C@@H]%10COP(=O)(O)O[C@@H]%10[C@H](O)[C@@H](COP(=O)(O)O[C@H]%11[C@@H](O)[C@H](n%12cnc%13c(N)ncnc%13%12)O[C@@H]%11COP(=O)(O)O[C@H]%11[C@@H](O)[C@H](n%12ccc(N)nc%12=O)O[C@@H]%11COP(=O)(O)O[C@@H]%11[C@H](O)[C@@H](COP(=O)(O)O[C@H]%12[C@@H](O)[C@H](n%13cnc%14c(=O)[nH]c(N)nc%14%13)O[C@@H]%12COP(=O)(O)O)O[C@H]%11n%11cnc%12c(=O)[nH]c(N)nc%12%11)O[C@H]%10n%10cnc%11c(=O)[nH]c(N)nc%11%10)O[C@H]9n9cnc%10c(=O)[nH]c(N)nc%109)O[C@H]8n8cnc9c(=O)[nH]c(N)nc98)O[C@H]7n7cnc8c(=O)[nH]c(N)nc87)O[C@H]6n6cnc7c(=O)[nH]c(N)nc76)O[C@H]5n5cnc6c(=O)[nH]c(N)nc65)O[C@H]4n4cnc5c(=O)[nH]c(N)nc54)O[C@H]3n3cnc4c(N)ncnc43)O2)c(=O)[nH]c1=O
- Activity [1]: Active
- Stability [2]: Stable
- Activity [3]: Active

SMILES: Cc1cn([C@H]2C[C@H](OP(=O)(O)OC[C@H]3O[C@@H](n4cc(CC(=O)NCCN(CCN)CCN)c(=O)[nH]c4=O)C[C@@H]3O)[C@@H](COP(=O)(O)O[C@@H]3[C@H](O)[C@@H](COP(=O)(O)O[C@H]4[C@@H](O)[C@H](n5cnc6c(N)ncnc65)O[C@@H]4COP(=O)(O)O[C@H]4[C@@H](O)[C@H](n5ccc(N)nc5=O)O[C@@H]4COP(=O)(O)O[C@H]4[C@@H](O)[C@H](n5cnc6c(N)ncnc65)O[C@@H]4COP(=O)(O)O[C@@H]4[C@H](O)[C@@H](COP(=O)(O)O[C@@H]5[C@H](O)[C@@H](COP(=O)(O)O[C@H]6[C@@H](O)[C@H](n7ccc(=O)[nH]c7=O)O[C@@H]6COP(=O)(O)O[C@@H]6[C@H](O)[C@@H](COP(=O)(O)O[C@@H]7[C@H](O)[C@@H](COP(=O)(O)O[C@H]8[C@@H](O)[C@H](n9ccc(=O)[nH]c9=O)O[C@@H]8COP(=O)(O)O[C@@H]8[C@H](O)[C@@H](COP(=O)(O)O[C@H]9[C@@H](O)[C@H](n%10ccc(N)nc%10=O)O[C@@H]9COP(=O)(O)O[C@@H]9[C@H](O)[C@@H](COP(=O)(O)O[C@H]%10[C@@H](O)[C@H](n%11ccc(=O)[nH]c%11=O)O[C@@H]%10COP(=O)(O)O[C@@H]%10[C@H](O)[C@@H](COP(=O)(O)O[C@H]%11[C@@H](O)[C@H](n%12cnc%13c(N)ncnc%13%12)O[C@@H]%11COP(=O)(O)O[C@H]%11[C@@H](O)[C@H](n%12ccc(N)nc%12=O)O[C@@H]%11COP(=O)(O)O[C@@H]%11[C@H](O)[C@@H](COP(=O)(O)O[C@H]%12[C@@H](O)[C@H](n%13cnc%14c(=O)[nH]c(N)nc%14%13)O[C@@H]%12COP(=O)(O)O)O[C@H]%11n%11cnc%12c(=O)[nH]c(N)nc%12%11)O[C@H]%10n%10cnc%11c(=O)[nH]c(N)nc%11%10)O[C@H]9n9cnc%10c(=O)[nH]c(N)nc%109)O[C@H]8n8cnc9c(=O)[nH]c(N)nc98)O[C@H]7n7cnc8c(=O)[nH]c(N)nc87)O[C@H]6n6cnc7c(=O)[nH]c(N)nc76)O[C@H]5n5cnc6c(=O)[nH]c(N)nc65)O[C@H]4n4cnc5c(=O)[nH]c(N)nc54)O[C@H]3n3cnc4c(N)ncnc43)O2)c(=O)[nH]c1=O
- Activity [1]: Active
- Stability [2]: Stable
- Activity [3]: Active
